Reference: ChEMBL document CHEMBL2062386, “Discovery of LFF571: an investigational agent for Clostridium difficile infection” (J Med Chem, 2012)
Values after ≈ are worked out from the molar mass of the structure shown.

Key:
Assay type in all cases: functional
Staphylococcus aureus = test: Antibacterial activity against Staphylococcus aureus A4.018 by broth microdilution method
Streptococcus pyogenes = test: Antibacterial activity against Streptococcus pyogenes ATCC BAA-595 by broth microdilution method
In short: (§1)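 Broth microdilution MICs were run per CLSI M07-A8 (2009). The strain panel included C. difficile ATCC 43255, E. faecalis ATCC 29212 and S. pyogenes ATCC BAA-595.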

Escherichia coli = test: Inhibition of protein synthesis in Escherichia coli S30 extract at 2 uM after 75 mins by luciferase based luminescence assay relative to GE2270A
Enterococcus faecium = test: Antibacterial activity against Enterococcus faecium 7130724 by broth microdilution method
[1] = Antibacterial activity against Clostridium difficile ATCC 43255 by broth microdilution method; conditions: Clostridioides difficile; in short: as §1
Enterococcus faecalis = test: Antibacterial activity against Enterococcus faecalis ATCC 29212 by broth microdilution method; in short: as §1

Row | Structure (SMILES) | MIC (Staphylococcus aureus) | MIC (Streptococcus pyogenes) | inhibition at 2 µM (Escherichia coli) | MIC (Enterococcus faecium) | MIC [1] | MIC (Enterococcus faecalis)
1 | CNC(=O)C[C@@H]1NC(=O)c2csc(n2)-c2ccc(-c3nc(N(CCCCC(=O)O)C(=O)NCCCC(=O)O)cs3)nc2-c2csc(n2)-c2csc(n2)[C@H]([C@@H](O)c2ccccc2)NC(=O)CNC(=O)c2nc(sc2COC)[C@H](C(C)C)NC(=O)c2nc1sc2C | 32 µg/mL (≈ 24.1 µM) | > 32 µg/mL | 30% | > 32 µg/mL | 4 µg/mL (≈ 3.02 µM) | > 32 µg/mL
2 | CNC(=O)C[C@@H]1NC(=O)c2csc(n2)-c2ccc(-c3nc(N(CCCCC(=O)O)C(=O)N[C@H]4CC[C@H](C(=O)O)CC4)cs3)nc2-c2csc(n2)-c2csc(n2)[C@H]([C@@H](O)c2ccccc2)NC(=O)CNC(=O)c2nc(sc2COC)[C@H](C(C)C)NC(=O)c2nc1sc2C | 16 µg/mL (≈ 11.7 µM) | 32 µg/mL (≈ 23.4 µM) | 30% | > 32 µg/mL | 1 µg/mL (≈ 0.732 µM) | 16 µg/mL (≈ 11.7 µM)
3 | CNC(=O)C[C@@H]1NC(=O)c2csc(n2)-c2ccc(-c3nc(N(CCCCC(=O)O)C(=O)OC4CC(C(=O)O)C4)cs3)nc2-c2csc(n2)-c2csc(n2)[C@H]([C@@H](O)c2ccccc2)NC(=O)CNC(=O)c2nc(sc2COC)[C@H](C(C)C)NC(=O)c2nc1sc2C (stereo not given in full) | 0.5 µg/mL (≈ 0.374 µM) | 2 µg/mL (≈ 1.49 µM) | 67% | 0.25 µg/mL (≈ 0.187 µM) | 0.03 µg/mL (≈ 0.0224 µM) | 0.25 µg/mL (≈ 0.187 µM)
4 | CNC(=O)C[C@@H]1NC(=O)c2csc(n2)-c2ccc(-c3nc(N(CCCCC(=O)O)C(=O)C[C@H]4CC[C@H](C(=O)O)CC4)cs3)nc2-c2csc(n2)-c2csc(n2)[C@H]([C@@H](O)c2ccccc2)NC(=O)CNC(=O)c2nc(sc2COC)[C@H](C(C)C)NC(=O)c2nc1sc2C | 4 µg/mL (≈ 2.93 µM) | 32 µg/mL (≈ 23.4 µM) | 30% | > 32 µg/mL | 0.25 µg/mL (≈ 0.183 µM) | 8 µg/mL (≈ 5.86 µM)
5 | CNC(=O)C[C@@H]1NC(=O)c2csc(n2)-c2ccc(-c3nc(N(CCCC(=O)O)C(=O)c4ccc(C(=O)O)cn4)cs3)nc2-c2csc(n2)-c2csc(n2)[C@H]([C@@H](O)c2ccccc2)NC(=O)CNC(=O)c2nc(sc2COC)[C@H](C(C)C)NC(=O)c2nc1sc2C | 32 µg/mL (≈ 24 µM) | > 32 µg/mL | 30% | 32 µg/mL (≈ 24 µM) | 4 µg/mL (≈ 3 µM) | 16 µg/mL (≈ 12 µM)
6 | CNC(=O)C[C@@H]1NC(=O)c2csc(n2)-c2ccc(-c3nc(N(CCCC(=O)O)C(=O)CCCC(=O)O)cs3)nc2-c2csc(n2)-c2csc(n2)[C@H]([C@@H](O)c2ccccc2)NC(=O)CNC(=O)c2nc(sc2COC)[C@H](C(C)C)NC(=O)c2nc1sc2C | > 32 µg/mL | > 32 µg/mL | 30% | > 32 µg/mL | > 4 µg/mL | > 32 µg/mL
7 | CNC(=O)C[C@@H]1NC(=O)c2csc(n2)-c2ccc(-c3nc(N(CCCC(=O)O)C(=O)CCCCC(=O)O)cs3)nc2-c2csc(n2)-c2csc(n2)[C@H]([C@@H](O)c2ccccc2)NC(=O)CNC(=O)c2nc(sc2COC)[C@H](C(C)C)NC(=O)c2nc1sc2C | 16 µg/mL (≈ 12.2 µM) | > 32 µg/mL | 30% | 32 µg/mL (≈ 24.4 µM) | 2 µg/mL (≈ 1.53 µM) | 32 µg/mL (≈ 24.4 µM)
8 | CNC(=O)C[C@@H]1NC(=O)c2csc(n2)-c2ccc(-c3nc(N(CCCCC(=O)O)C(=O)N4CCC(C(=O)O)CC4)cs3)nc2-c2csc(n2)-c2csc(n2)[C@H]([C@@H](O)c2ccccc2)NC(=O)CNC(=O)c2nc(sc2COC)[C@H](C(C)C)NC(=O)c2nc1sc2C | > 32 µg/mL | > 32 µg/mL | 30% | > 32 µg/mL | > 4 µg/mL | > 32 µg/mL
9 | CNC(=O)C[C@@H]1NC(=O)c2csc(n2)-c2ccc(-c3nc(N(CCCCC(=O)O)C(=O)[C@H]4CC[C@H](C(=O)O)CC4)cs3)nc2-c2csc(n2)-c2csc(n2)[C@H]([C@@H](O)c2ccccc2)NC(=O)CNC(=O)c2nc(sc2COC)[C@H](C(C)C)NC(=O)c2nc1sc2C | 16 µg/mL (≈ 11.8 µM) | > 32 µg/mL | 30% | > 32 µg/mL | 2 µg/mL (≈ 1.48 µM) | 32 µg/mL (≈ 23.7 µM)
10 | CNC(=O)C[C@@H]1NC(=O)c2csc(n2)-c2ccc(-c3nc(N(CCCCC(=O)O)C(=O)O[C@@H]4CC[C@@H](C(=O)O)C[C@H]4CCCCC(=O)O)cs3)nc2-c2csc(n2)-c2csc(n2)[C@H]([C@@H](O)c2ccccc2)NC(=O)CNC(=O)c2nc(sc2COC)[C@H](C(C)C)NC(=O)c2nc1sc2C | 8 µg/mL (≈ 5.45 µM) | 4 µg/mL (≈ 2.73 µM) | 50% | 4 µg/mL (≈ 2.73 µM) | 0.25 µg/mL (≈ 0.17 µM) | 4 µg/mL (≈ 2.73 µM)
11 | CNC(=O)C[C@@H]1NC(=O)c2csc(n2)-c2ccc(-c3nc(NC(=O)CC[C@H](CC(=O)O)C(=O)O)cs3)nc2-c2csc(n2)-c2csc(n2)[C@H]([C@@H](O)c2ccccc2)NC(=O)CNC(=O)c2nc(sc2COC)[C@H](C(C)C)NC(=O)c2nc1sc2C | 8 µg/mL (≈ 6.31 µM) | > 32 µg/mL | 30% | 8 µg/mL (≈ 6.31 µM) | 4 µg/mL (≈ 3.15 µM) | 4 µg/mL (≈ 3.15 µM)
12 | CNC(=O)C[C@@H]1NC(=O)c2csc(n2)-c2ccc(-c3nc(N(C/C=C/C(=O)O)C(=O)O[C@H]4CC[C@H](C(=O)O)CC4)cs3)nc2-c2csc(n2)-c2csc(n2)[C@H]([C@@H](O)c2ccccc2)NC(=O)CNC(=O)c2nc(sc2COC)[C@H](C(C)C)NC(=O)c2nc1sc2C | 0.5 µg/mL (≈ 0.37 µM) | 2 µg/mL (≈ 1.48 µM) | 67% | 0.5 µg/mL (≈ 0.37 µM) | 0.03 µg/mL (≈ 0.0222 µM) | 0.25 µg/mL (≈ 0.185 µM)
13 | CNC(=O)C[C@@H]1NC(=O)c2csc(n2)-c2ccc(-c3nc(N(CCCCC(CCC(=O)O)C(=O)O)C(=O)O[C@H]4CC[C@H](C(=O)O)CC4)cs3)nc2-c2csc(n2)-c2csc(n2)[C@H]([C@@H](O)c2ccccc2)NC(=O)CNC(=O)c2nc(sc2COC)[C@H](C(C)C)NC(=O)c2nc1sc2C (stereo not given in full) | 16 µg/mL (≈ 11 µM) | 8 µg/mL (≈ 5.51 µM) | 50% | 8 µg/mL (≈ 5.51 µM) | 0.25 µg/mL (≈ 0.172 µM) | 8 µg/mL (≈ 5.51 µM)
14 | CNC(=O)C[C@@H]1NC(=O)c2csc(n2)-c2ccc(-c3nc(N(CCCC(CCCCCCC(=O)O)C(=O)O)C(=O)O[C@H]4CC[C@H](C(=O)O)CC4)cs3)nc2-c2csc(n2)-c2csc(n2)[C@H]([C@@H](O)c2ccccc2)NC(=O)CNC(=O)c2nc(sc2COC)[C@H](C(C)C)NC(=O)c2nc1sc2C (stereo not given in full) | 1 µg/mL (≈ 0.669 µM) | 1 µg/mL (≈ 0.669 µM) | 50% | 0.5 µg/mL (≈ 0.334 µM) | 0.06 µg/mL (≈ 0.0401 µM) | 0.25 µg/mL (≈ 0.167 µM)
15 | CNC(=O)C[C@@H]1NC(=O)c2csc(n2)-c2ccc(-c3nc(NC(=O)CC[C@@H](CC(=O)O)C(=O)O)cs3)nc2-c2csc(n2)-c2csc(n2)[C@H]([C@@H](O)c2ccccc2)NC(=O)CNC(=O)c2nc(sc2COC)[C@H](C(C)C)NC(=O)c2nc1sc2C | 32 µg/mL (≈ 25.2 µM) | > 32 µg/mL | 30% | 32 µg/mL (≈ 25.2 µM) | 4 µg/mL (≈ 3.15 µM) | 16 µg/mL (≈ 12.6 µM)
16 | CNC(=O)C[C@@H]1NC(=O)c2csc(n2)-c2ccc(-c3nc(N(C)C(=O)CCCC(=O)O)cs3)nc2-c2csc(n2)-c2csc(n2)[C@H]([C@@H](O)c2ccccc2)NC(=O)CNC(=O)c2nc(sc2COC)[C@H](C(C)C)NC(=O)c2nc1sc2C | 2 µg/mL (≈ 1.63 µM) | > 64 µg/mL | 30% | 4 µg/mL (≈ 3.27 µM) | – | 2 µg/mL (≈ 1.63 µM)
17 | CNC(=O)C[C@@H]1NC(=O)c2csc(n2)-c2ccc(-c3nc(N(CCCCC(=O)O)C(=O)O[C@]4(CCCCC(=O)O)CC[C@@H](C(=O)O)CC4)cs3)nc2-c2csc(n2)-c2csc(n2)[C@H]([C@@H](O)c2ccccc2)NC(=O)CNC(=O)c2nc(sc2COC)[C@H](C(C)C)NC(=O)c2nc1sc2C | 8 µg/mL (≈ 5.45 µM) | 16 µg/mL (≈ 10.9 µM) | 50% | 8 µg/mL (≈ 5.45 µM) | – | 4 µg/mL (≈ 2.73 µM)
